The nature of data set [1]: Displacement of [3H]flumazenil from Benzodiazepine receptor in bovine cerebral cortex membrane. The class given is cell membranes, Bos taurus. A general note: Displacement assays read how much labelled ligand stays bound in the presence of the test substance.
The target of data set [2] is Gamma-aminobutyric acid receptor subunit alpha-2 (Rattus norvegicus, UniProt P18508+P23576+P63138). Description: Displacement of [3H]flumazenil from rat GABA-A alpha-2-beta-2-gamma-2 receptor expressed in HEK293 cells. It counts as cell-based. The method in brief: (§1)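 HEK293 membranes expressing rat α1β2γ2, α2β2γ2 or α5β3γ2, made in 10 mM potassium phosphate pH 7.4 (48000g, 4 °C) and resuspended with 100 mM KCl. Ki is mean ± SEM of three determinations in triplicate.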
Sequence of Gamma-aminobutyric acid receptor subunit alpha-2 (P23576 whole entry, one chain of several): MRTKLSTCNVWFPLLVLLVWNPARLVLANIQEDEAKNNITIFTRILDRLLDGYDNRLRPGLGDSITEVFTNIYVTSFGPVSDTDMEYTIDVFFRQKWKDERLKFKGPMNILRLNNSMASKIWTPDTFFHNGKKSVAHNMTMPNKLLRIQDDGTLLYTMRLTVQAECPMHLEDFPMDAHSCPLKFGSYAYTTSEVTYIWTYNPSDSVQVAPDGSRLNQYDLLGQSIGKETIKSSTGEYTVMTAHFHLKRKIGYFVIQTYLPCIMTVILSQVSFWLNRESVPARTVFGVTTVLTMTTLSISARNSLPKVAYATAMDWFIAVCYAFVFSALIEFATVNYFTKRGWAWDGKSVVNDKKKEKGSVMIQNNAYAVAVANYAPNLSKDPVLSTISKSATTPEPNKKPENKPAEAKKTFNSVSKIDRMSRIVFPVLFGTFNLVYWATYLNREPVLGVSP

Data set [3] addresses GABA-A receptor; alpha-1/beta-2/gamma-2 (Rattus norvegicus) (UniProt P18508+P62813+P63138). The data set can be described thus: Agonist activity at rat GABA-A alpha-1-beta-2-gamma-2 receptor expressed in HEK293 cells assessed as increase in 36Cl- influx. The class given is functional, cell-based. The method in brief: (§2)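 36Cl- uptake in HEK293 cells stably expressing rat α1β2γ2 or α2β2γ2, grown 3 days on polylysine-coated coverslips. Cells washed in HEPES/NaCl buffer pH 7.4, then dipped at room temperature into 36Cl- (2 µCi/mL) with drug, with or without GABA at EC20. Influx stopped after 8 s in ice-cold buffer with 0.1 mM picrotoxin. Result is % increase of EC20 GABA response, ≥5 independent experiments.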

The target of data set [4] is Gamma-aminobutyric acid receptor subunit alpha-2 (Rattus norvegicus) (UniProt P23576). Description: Agonist activity at rat GABA-A alpha-2-beta-2-gamma-2 receptor expressed in HEK293 cells assessed as increase in 36Cl- influx. The class given is functional, cell-based. The method in brief:
as §2

The subject of data set [5] is Mus musculus. The data set can be described thus: Anxiolytic effect in CD1 mouse assessed as increase in time spent in white compartment at 20 mg/kg, ip by light/dark box test. The class given is functional, organism-based. Details: dose 20 mg/kg. The method in brief: (§3)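 Male CD-1 mice (35-40 g), acclimatized 4 weeks to a reversed light cycle. […] Testing started 1 h later, with mouse placed in the lit chamber for a 5 min videotaped session.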

Data set [6] relates to Mus musculus. Description: Anxiolytic effect in CD1 mouse assessed as increase in number of transfers from lit to the dark area at 20 mg/kg, ip by light/dark box test. The class given is functional, organism-based. Further details: dose 20 mg/kg. The procedure, abridged:
as §3

Data set [7] deals with GABA-A receptor; alpha-1/beta-2/gamma-2 (Rattus norvegicus, UniProt P18508+P62813+P63138). The data set can be described thus: Displacement of [3H]flumazenil from rat GABA-A alpha-1-beta-2-gamma-2 receptor expressed in HEK293 cells. The class given is cell-based. The method in brief:
as §1

Data set [8] deals with Gamma-aminobutyric acid receptor subunit alpha-2 (Rattus norvegicus) (UniProt P23576). Description: Displacement of [3H]flumazenil from rat GABA-A alpha-2-beta-2-gamma-2 receptor expressed in HEK293 cells at 10 uM. It counts as cell-based. The procedure, abridged:
(§4)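 HEK293 membranes expressing rat α2β2γ2 or α5β3γ2 incubated with [3H]flumazenil 1-2 nM for 1 h at 4 °C, in 10 mM potassium phosphate pH 7.4 with 100 mM KCl. Compound tested at 10 µM.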

Data set [9] deals with GABA A receptor alpha-5/beta-3/gamma-2 (Rattus norvegicus) (UniProt P18508+P19969+P63079). The data set can be described thus: Displacement of [3H]flumazenil from rat GABA-A alpha-5-beta-3-gamma-2 receptor expressed in HEK293 cells at 10 uM. The class given is cell-based. The procedure, abridged:
as §4

For the next data set, the species on record is Bos taurus. Description: Displacement of [3H]flumazenil from Benzodiazepine receptor in bovine cerebral cortex membrane at 10 uM. The class given is cell membranes.
Data set [10] concerns the target GABA A receptor alpha-5/beta-3/gamma-2 (Rattus norvegicus, UniProt P18508+P19969+P63079). Description: Displacement of [3H]flumazenil from rat GABA-A alpha-5-beta-3-gamma-2 receptor expressed in HEK293 cells. The class given is cell-based. The procedure, abridged: as §1
For data set [11], the system named is Mus musculus. The data set can be described thus: Toxicity in CD1 mouse assessed as sedative effect at 1.25 mg/kg, ip by light/dark box test. The class given is organism-based. Details: dose 1.25 mg/kg, route intraperitoneal. The following applies: in vivo. The method in brief:
(§5)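 Male CD-1 albino mice (35-40 g), acclimatized 4 weeks to reversed 12 h light cycle, dosed ip in 1% carboxymethylcellulose vehicle; 1 h later placed in centre of lit chamber of light/dark box for 5 min, videotaped. Scored time in white compartment, lit/dark transfers, and rearings plus line crossings (activity) expressed per TW; n = 4-6, mean ± SEM versus vehicle.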

The subject of data set [12] is Mus musculus. The data set can be described thus: Anxiolytic effect in CD1 mouse assessed as increase in time spent in white compartment at 1.25 mg/kg, ip by light/dark box test. It counts as functional, organism-based. Details: dose 1.25 mg/kg. The method in brief:
as §5

For data set [13], the system named is Mus musculus. The data set can be described thus: Anxiolytic effect in CD1 mouse assessed as increase in number of transfers from lit to the dark area at 1.25 mg/kg, ip by light/dark box test. It counts as functional, organism-based. Details: dose 1.25 mg/kg. The method in brief:
as §5

Data set [14] has as its system Mus musculus. Description: Toxicity in CD1 mouse assessed as sedative effect at 20 mg/kg, ip by light/dark box test. It counts as organism-based. Further details: dose 20 mg/kg, route intraperitoneal. The following applies: in vivo. The procedure, abridged: as §3

Active and inactive are the calls of the source. No cut-off for these calls is given here.

Sequence of Gamma-aminobutyric acid receptor subunit alpha-2 (Rattus norvegicus) (P23576 whole entry): as the sequence (P23576 whole entry, one chain of several) above
Sequence of GABA-A receptor; alpha-1/beta-2/gamma-2 (P18508 whole entry): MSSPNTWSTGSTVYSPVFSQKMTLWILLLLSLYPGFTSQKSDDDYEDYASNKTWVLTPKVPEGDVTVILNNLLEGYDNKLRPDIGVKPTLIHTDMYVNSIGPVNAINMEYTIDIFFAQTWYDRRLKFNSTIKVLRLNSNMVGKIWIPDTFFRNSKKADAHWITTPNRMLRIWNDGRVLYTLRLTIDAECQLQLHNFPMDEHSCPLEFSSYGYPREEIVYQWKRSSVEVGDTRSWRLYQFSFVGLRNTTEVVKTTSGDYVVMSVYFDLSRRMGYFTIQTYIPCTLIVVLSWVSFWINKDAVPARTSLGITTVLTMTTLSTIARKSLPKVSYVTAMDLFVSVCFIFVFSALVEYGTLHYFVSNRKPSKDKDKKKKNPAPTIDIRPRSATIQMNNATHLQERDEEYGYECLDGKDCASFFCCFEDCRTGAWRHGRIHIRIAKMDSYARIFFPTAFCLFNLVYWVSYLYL
Sequence of GABA-A receptor; alpha-1/beta-2/gamma-2 (P62813 whole entry): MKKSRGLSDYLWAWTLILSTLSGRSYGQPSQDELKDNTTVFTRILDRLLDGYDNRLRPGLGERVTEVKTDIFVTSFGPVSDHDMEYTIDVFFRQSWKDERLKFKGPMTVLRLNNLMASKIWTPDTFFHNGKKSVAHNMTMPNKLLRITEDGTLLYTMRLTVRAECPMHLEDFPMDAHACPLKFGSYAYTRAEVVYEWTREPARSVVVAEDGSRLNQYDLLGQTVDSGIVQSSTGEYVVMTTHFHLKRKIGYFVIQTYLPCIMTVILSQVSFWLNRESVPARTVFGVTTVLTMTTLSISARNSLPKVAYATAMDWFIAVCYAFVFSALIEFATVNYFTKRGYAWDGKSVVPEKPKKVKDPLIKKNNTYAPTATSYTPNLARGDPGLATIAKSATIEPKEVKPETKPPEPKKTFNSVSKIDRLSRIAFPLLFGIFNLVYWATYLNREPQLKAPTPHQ
Sequence of GABA-A receptor; alpha-1/beta-2/gamma-2 (P63138 whole entry): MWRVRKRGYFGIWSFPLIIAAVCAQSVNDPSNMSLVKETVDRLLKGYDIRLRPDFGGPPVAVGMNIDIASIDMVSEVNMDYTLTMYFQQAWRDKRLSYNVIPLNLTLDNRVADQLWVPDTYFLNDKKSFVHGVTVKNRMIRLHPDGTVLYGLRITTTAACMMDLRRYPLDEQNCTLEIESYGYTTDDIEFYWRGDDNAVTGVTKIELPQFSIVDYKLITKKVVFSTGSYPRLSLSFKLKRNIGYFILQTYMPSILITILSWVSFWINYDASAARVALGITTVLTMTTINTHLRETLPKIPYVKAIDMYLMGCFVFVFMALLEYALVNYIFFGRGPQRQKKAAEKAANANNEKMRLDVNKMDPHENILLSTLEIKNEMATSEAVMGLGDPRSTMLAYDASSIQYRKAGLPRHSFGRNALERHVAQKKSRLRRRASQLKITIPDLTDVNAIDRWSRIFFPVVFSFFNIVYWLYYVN
Sequence of GABA A receptor alpha-5/beta-3/gamma-2 (P18508 whole entry): as the sequence (P18508 whole entry) above
Sequence of GABA A receptor alpha-5/beta-3/gamma-2 (P19969 whole entry): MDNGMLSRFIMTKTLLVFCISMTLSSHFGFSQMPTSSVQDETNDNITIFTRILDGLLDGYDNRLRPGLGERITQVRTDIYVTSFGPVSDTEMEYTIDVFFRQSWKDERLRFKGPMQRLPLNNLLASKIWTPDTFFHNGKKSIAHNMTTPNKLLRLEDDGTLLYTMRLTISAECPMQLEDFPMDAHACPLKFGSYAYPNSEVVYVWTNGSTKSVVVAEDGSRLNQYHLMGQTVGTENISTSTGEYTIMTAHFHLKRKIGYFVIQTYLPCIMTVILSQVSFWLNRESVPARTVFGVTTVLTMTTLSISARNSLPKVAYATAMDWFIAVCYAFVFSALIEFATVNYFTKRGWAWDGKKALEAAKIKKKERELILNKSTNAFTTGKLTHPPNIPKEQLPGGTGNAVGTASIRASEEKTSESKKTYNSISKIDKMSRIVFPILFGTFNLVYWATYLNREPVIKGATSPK
Sequence of GABA A receptor alpha-5/beta-3/gamma-2 (P63079 whole entry): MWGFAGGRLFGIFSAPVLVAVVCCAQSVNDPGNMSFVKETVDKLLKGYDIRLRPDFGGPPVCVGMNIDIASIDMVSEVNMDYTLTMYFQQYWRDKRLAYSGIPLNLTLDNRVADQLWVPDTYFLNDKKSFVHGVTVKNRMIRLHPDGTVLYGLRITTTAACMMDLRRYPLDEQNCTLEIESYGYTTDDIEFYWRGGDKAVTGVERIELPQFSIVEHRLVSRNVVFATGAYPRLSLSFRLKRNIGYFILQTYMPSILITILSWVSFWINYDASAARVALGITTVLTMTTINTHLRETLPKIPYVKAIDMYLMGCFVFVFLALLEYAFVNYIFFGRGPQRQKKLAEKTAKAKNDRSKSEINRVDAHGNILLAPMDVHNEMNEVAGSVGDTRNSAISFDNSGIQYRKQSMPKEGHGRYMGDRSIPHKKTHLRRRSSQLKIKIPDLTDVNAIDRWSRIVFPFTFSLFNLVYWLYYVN

The term Ki denotes the dissociation constant of the complex between target and ligand, obtained from inhibition or displacement. For `O=C(N[C@@H]1CCc2ccccc21)C(=O)c1c[nH]c2ccc([N+](=O)[O-])cc12`, the Ki in [1] stood at 28 nM; in data set [2] it was 85 nM. The Activity in data set [3] was 1%; in [4], 48%. Also, the outcome with Mus musculus [5] and in the data set with Mus musculus [6] was inactive.

For `COc1ccc(CNC(=O)C(=O)c2c[nH]c3ccc([N+](=O)[O-])cc23)cc1`, the values for the Ki in data set [1] and in data set [2] were 53 nM and 1650 nM, respectively.

In data set [1], `Cc1ccc(-c2nc3ccc(C)cn3c2CC(=O)N(C)C)cc1` [ZOLPIDEM] had a Ki of 51 nM.

As for `O=C(N[C@@H]1CCc2ccccc21)C(=O)c1c[nH]c2ccccc12`, the Ki came to 675 nM in data set [1] and 3100 nM in data set [2].

Broadly, the inhibition is the drop in the measured response relative to a control, in per cent. A higher inhibition goes with a strong effect. For the compound `O=C(NC1CCc2cc(F)ccc21)C(=O)c1c[nH]c2ccccc12` (racemic), the Ki in [1] came out at 2160 nM; in data set [7], 2050 nM. Also, the inhibition in [8] was found to be 29%; in data set [9], 44%.

For `Cc1ccc2c(c1)CCC2NC(=O)C(=O)c1c[nH]c2ccccc12` (racemic), in the data set listed under Bos taurus, the inhibition was determined as 15%.

Consider `O=C(NCc1ccc([N+](=O)[O-])cc1)C(=O)c1c[nH]c2ccccc12`, for which the Ki in data set [1] was 21 nM; in [2], 210 nM.

In the case of `O=C(NC1CCc2cc(F)ccc21)C(=O)c1c[nH]c2ccc([N+](=O)[O-])cc12` (racemic), the Ki in [1] was found to be 300 nM; in [7], 195 nM; in [2], 810 nM; in [10] it was 1420 nM.

Turning to `COc1ccc2c(c1)CCC2NC(=O)C(=O)c1c[nH]c2ccccc12` (racemic), the Ki in data set [1] was determined as 636 nM; in data set [7] it was 246 nM; in data set [2] it was 690 nM. In addition, the inhibition in data set [9] is 28%.

Take `O=C(NCc1ccc(F)cc1)C(=O)c1c[nH]c2ccc([N+](=O)[O-])cc12`: in the data set filed under Bos taurus, the inhibition amounted to 24%.

Regarding `COc1ccc(CNC(=O)C(=O)c2c[nH]c3ccccc23)cc1`, the results for the Ki in [1], in data set [7] and in data set [2] were 163 nM, 195 nM and 1950 nM, respectively. In data set [9], this compound came in with an inhibition of 30%.

Turning to `C[C@@H](NC(=O)C(=O)c1c[nH]c2ccccc12)c1ccccc1`, the inhibition constant Ki came out at 1310 nM in data set [1] and 1550 nM in [2].

Turning to `COc1ccc2c(c1)CCC2NC(=O)C(=O)c1c[nH]c2ccc([N+](=O)[O-])cc12` (racemic), the Ki stood at 13 nM in [1], 28 nM in [7], 231 nM in [2] and 252 nM in [10].

For the compound `O=C(NCc1ccc([N+](=O)[O-])cc1)C(=O)c1c[nH]c2ccc([N+](=O)[O-])cc12`, the Ki worked out at 620 nM in data set [1], 293 nM in data set [7], 2980 nM in data set [2] and 2220 nM in data set [10].

The compound `O=C(NC1CCc2cc([N+](=O)[O-])ccc21)C(=O)c1c[nH]c2ccccc12` (racemic) showed an inhibition in the data set filed under Bos taurus of 47%.

The compound `O=C(NCc1ccccc1)C(=O)c1c[nH]c2ccc([N+](=O)[O-])cc12` yielded a Ki in data set [1] of 117 nM.

With `CN1C(=O)CN=C(c2ccccc2)c2cc(Cl)ccc21` [DIAZEPAM], the Activity result is “Non-toxic” in the data set on Mus musculus [11] and 81% in data set [4]. In [1], this compound returned a Ki of 10 nM. For the same compound, the outcome with Mus musculus [12] and in the data set with Mus musculus [13] was Active.

For the compound `C[C@@H](NC(=O)C(=O)c1c[nH]c2ccc([N+](=O)[O-])cc12)c1ccccc1`, the Ki in data set [1] was 17 nM; in data set [2] it was 121 nM. For the same compound, the Activity in data set [3] was 35%; in data set [4], 79%; with Mus musculus [14], “Non-toxic”. Besides, the outcome in the data set with Mus musculus [5] and in the data set on Mus musculus [6] was Active.

With `O=C(NCc1ccc(F)cc1)C(=O)c1c[nH]c2ccccc12`, the Ki in [1] is 52 nM; in data set [7], 245 nM; in data set [2], 118 nM; in data set [10], 163 nM. For the same compound, the Activity in data set [3] was 11%; in data set [4], 85%; in the data set on Mus musculus [14] it was “Non-toxic”. The outcome in the data set with Mus musculus [5] and in the data set on Mus musculus [6] was Active.

For the compound `O=C(NC1CCc2cc([N+](=O)[O-])ccc21)C(=O)c1c[nH]c2ccc([N+](=O)[O-])cc12` (racemic), the Ki stood at 178 nM in data set [1], 200 nM in [7], 513 nM in data set [2] and 749 nM in data set [10].

For the compound `O=C(NCc1ccccc1)C(=O)c1c[nH]c2ccccc12`, the Ki in data set [1] came to 120 nM.

As for `Cc1ccc2c(c1)CCC2NC(=O)C(=O)c1c[nH]c2ccc([N+](=O)[O-])cc12` (racemic), in the data set filed under Bos taurus, the inhibition was found to be 2%.

For the origin of these results see ChEMBL document CHEMBL1136986, “Identification of anxiolytic/nonsedative agents among indol-3-ylglyoxylamides acting as functionally selective agonists at the gamma-aminobutyric acid-A (GABAA) alpha2 benzodiazepine receptor” (J Med Chem, 2009).
